Experimental data as given in ChEMBL document CHEMBL1649247, “Fluoroquinolone resistance in Mycobacterium tuberculosis and mutations in gyrA and gyrB” (2009).
Converted amounts (≈) assume the structure as drawn. The source made the active and inactive calls. The rule behind the calls is not given here.

Experiments:
[1] = system: Mycobacterium tuberculosis; assay: Antimycobacterial activity against multidrug-resistant Mycobacterium tuberculosis 99-1914 harboring gyrA Asp94Gly mutant gene by resazurin microtiter assay; format: functional
Procedure, shortened: (§1)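 MIC was read by resazurin microtiter assay against ofloxacin, moxifloxacin and gatifloxacin. Isolates were used as fresh Löwenstein-Jensen subcultures kept at 37°C for no longer than 4 weeks.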

[2] = system: Mycobacterium tuberculosis; assay: Antimycobacterial activity against Mycobacterium tuberculosis 00-0715 harboring gyrA Ala90Val mutant gene assessed as microbial susceptibility by agar proportion method; format: functional, organism-based
Procedure, shortened: (§2)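 Clinical isolates freshly subcultured on Löwenstein-Jensen medium, held at 37°C no longer than 4 weeks. Fluoroquinolone stocks 1 mg/ml in 0.1 N NaOH, filter sterilized, kept at −20°C under 2 months. Standard proportion method on 7H11 agar; breakpoints 2 mg/liter ofloxacin, 0.5 mg/liter moxifloxacin and gatifloxacin; scored susceptible or resistant.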

[3] = system: Mycobacterium tuberculosis; assay: Antimycobacterial activity against multidrug-resistant Mycobacterium tuberculosis 08-0791 harboring gyrA Ala90Val mutant gene by resazurin microtiter assay; format: functional; procedure, shortened: as §1
[4] = system: Mycobacterium tuberculosis; assay: Antimycobacterial activity against multidrug-resistant Mycobacterium tuberculosis 08-0746 assessed as microbial susceptibility by agar proportion method; format: functional, organism-based
Procedure, shortened: (§3)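 Clinical isolates freshly subcultured on Löwenstein-Jensen medium at 37°C for no more than 4 weeks. Susceptibility by standard proportion method on 7H11 agar at breakpoints of 2 mg/liter ofloxacin and 0.5 mg/liter moxifloxacin and gatifloxacin. Drug stocks 1 mg/ml in 0.1 N NaOH, filter sterilized, held at −20°C under 2 months. Isolates scored susceptible or resistant.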

[5] = system: Mycobacterium tuberculosis; assay: Antimycobacterial activity against Mycobacterium tuberculosis 08-0769 harboring gyrA putative promoter mutant gene by resazurin microtiter assay; format: functional
Procedure, shortened: (§4)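 Isolates taken from fresh Löwenstein-Jensen subcultures grown at 37°C for at most 4 weeks. Drug stocks 1 mg/ml in 0.1 N NaOH, filter sterilized, stored at −20°C less than 2 months. MIC read by resazurin microtiter assay following a previously described protocol.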

[6] = system: Mycobacterium tuberculosis; assay: Antimycobacterial activity against multidrug-resistant Mycobacterium tuberculosis 08-0757 harboring gyrA Ala90Val mutant gene assessed as microbial susceptibility by agar proportion method; format: functional, organism-based; procedure, shortened: as §3
[7] = system: Mycobacterium tuberculosis; assay: Antimycobacterial activity against multidrug-resistant Mycobacterium tuberculosis 08-0790 harboring gyrA Ala90Val mutant gene by resazurin microtiter assay; format: functional; procedure, shortened: as §1
[8] = system: Mycobacterium tuberculosis; assay: Antimycobacterial activity against multidrug-resistant Mycobacterium tuberculosis 02-0319 harboring gyrA Asp94Ala mutant gene assessed as microbial susceptibility by agar proportion method; format: functional, organism-based; procedure, shortened: as §2
[9] = system: Mycobacterium tuberculosis; assay: Antimycobacterial activity against multidrug-resistant Mycobacterium tuberculosis 08-0777 assessed as microbial susceptibility by agar proportion method; format: functional, organism-based; procedure, shortened: as §3
[10] = system: Mycobacterium tuberculosis; assay: Antimycobacterial activity against multidrug-resistant Mycobacterium tuberculosis 08-0821 harboring gyrA Asp94Tyr mutant gene by resazurin microtiter assay; format: functional; procedure, shortened: as §1
[11] = system: Mycobacterium tuberculosis; assay: Antimycobacterial activity against Mycobacterium tuberculosis 08-0815 harboring gyrA Thr80Ala and Ala90Gly mutant gene assessed as microbial susceptibility by agar proportion method; format: functional, organism-based; procedure, shortened: as §2
[12] = system: Mycobacterium tuberculosis; assay: Antimycobacterial activity against Mycobacterium tuberculosis 08-0787 harboring gyrA Asp94His mutant gene assessed as microbial susceptibility and deletion of codons 678 and 679 in gyrB mutant gene assessed as microbial susceptibility by agar proportion method; format: functional, organism-based; procedure, shortened: as §2
[13] = system: Mycobacterium tuberculosis; assay: Antimycobacterial activity against Mycobacterium tuberculosis 08-0773 harboring gyrA Pro8Ala mutant gene by resazurin microtiter assay; format: functional; procedure, shortened: as §4
[14] = system: Mycobacterium tuberculosis; assay: Antimycobacterial activity against multidrug-resistant Mycobacterium tuberculosis 08-0746 by resazurin microtiter assay; format: functional; procedure, shortened: as §1
[15] = system: Mycobacterium tuberculosis; assay: Antimycobacterial activity against multidrug-resistant Mycobacterium tuberculosis 02-2934 harboring gyrA Ala90Val mutant gene by resazurin microtiter assay; format: functional; procedure, shortened: as §4
[16] = system: Mycobacterium tuberculosis; assay: Antimycobacterial activity against Mycobacterium tuberculosis 02-1975 harboring gyrA Asp94Gly mutant gene assessed as microbial susceptibility by agar proportion method; format: functional, organism-based; procedure, shortened: as §2
[17] = system: Mycobacterium tuberculosis; assay: Antimycobacterial activity against multidrug-resistant Mycobacterium tuberculosis 01-2230 harboring gyrA Asp94Gly mutant gene by resazurin microtiter assay; format: functional; procedure, shortened: as §4
[18] = system: Mycobacterium tuberculosis; assay: Antimycobacterial activity against multidrug-resistant Mycobacterium tuberculosis 01-2614 harboring gyrA Asp94Gly mutant gene assessed as microbial susceptibility by agar proportion method; format: functional, organism-based; procedure, shortened: as §2
[19] = system: Mycobacterium tuberculosis; assay: Antimycobacterial activity against multidrug-resistant Mycobacterium tuberculosis 01-0172 harboring gyrA Asp94Ala mutant gene assessed as microbial susceptibility by agar proportion method; format: functional, organism-based; procedure, shortened: as §2
[20] = system: Mycobacterium tuberculosis; assay: Antimycobacterial activity against multidrug-resistant Mycobacterium tuberculosis 08-0779 by resazurin microtiter assay; format: functional; procedure, shortened: as §1
[21] = system: Mycobacterium tuberculosis; assay: Antimycobacterial activity against Mycobacterium tuberculosis 08-0773 harboring gyrA Pro8Ala mutant gene assessed as microbial susceptibility by agar proportion method; format: functional, organism-based; procedure, shortened: as §2
[22] = system: Mycobacterium tuberculosis; assay: Antimycobacterial activity against multidrug-resistant Mycobacterium tuberculosis 08-0810 harboring gyrA Asp94Tyr mutant gene assessed as microbial susceptibility by agar proportion method; format: functional, organism-based; procedure, shortened: as §3
[23] = system: Mycobacterium tuberculosis; assay: Antimycobacterial activity against multidrug-resistant Mycobacterium tuberculosis 02-2934 harboring gyrA Ala90Val mutant gene assessed as microbial susceptibility by agar proportion method; format: functional, organism-based; procedure, shortened: as §2
[24] = system: Mycobacterium tuberculosis; assay: Antimycobacterial activity against multidrug-resistant Mycobacterium tuberculosis 01-0172 harboring gyrA Asp94Ala mutant gene by resazurin microtiter assay; format: functional; procedure, shortened: as §4
[25] = system: Mycobacterium tuberculosis; assay: Antimycobacterial activity against multidrug-resistant Mycobacterium tuberculosis 08-0777 by resazurin microtiter assay; format: functional; procedure, shortened: as §1
[26] = system: Mycobacterium tuberculosis; assay: Antimycobacterial activity against multidrug-resistant Mycobacterium tuberculosis 08-0791 harboring gyrA Ala90Val mutant gene assessed as microbial susceptibility by agar proportion method; format: functional, organism-based; procedure, shortened: as §3
[27] = system: Mycobacterium tuberculosis; assay: Antimycobacterial activity against Mycobacterium tuberculosis 08-0771 harboring gyrA putative promoter mutant gene by resazurin microtiter assay; format: functional; procedure, shortened: as §4
[28] = system: Mycobacterium tuberculosis; assay: Antimycobacterial activity against multidrug-resistant Mycobacterium tuberculosis 08-0810 harboring gyrA Asp94Tyr mutant gene by resazurin microtiter assay; format: functional; procedure, shortened: as §1
[29] = system: Mycobacterium tuberculosis; assay: Antimycobacterial activity against multidrug-resistant Mycobacterium tuberculosis 08-0794 harboring gyrA Thr80Ala mutant gene assessed as microbial susceptibility by agar proportion method; format: functional, organism-based; procedure, shortened: as §3
[30] = system: Mycobacterium tuberculosis; assay: Antimycobacterial activity against Mycobacterium tuberculosis 08-0745 harboring gyrA Asp89Asn mutant gene by resazurin microtiter assay; format: functional; procedure, shortened: as §4
[31] = system: Mycobacterium tuberculosis; assay: Antimycobacterial activity against multidrug-resistant Mycobacterium tuberculosis 08-0785 harboring gyrA Ala90Val mutant gene assessed as microbial susceptibility by agar proportion method; format: functional, organism-based; procedure, shortened: as §3
[32] = system: Mycobacterium tuberculosis; assay: Antimycobacterial activity against multidrug-resistant Mycobacterium tuberculosis 02-1234 harboring gyrA Asn533Thr gyrB mutant gene by resazurin microtiter assay; format: functional; procedure, shortened: as §4
[33] = system: Mycobacterium tuberculosis; assay: Antimycobacterial activity against multidrug-resistant Mycobacterium tuberculosis 01-1647 harboring gyrA Ala90Val mutant gene assessed as microbial susceptibility by agar proportion method; format: functional, organism-based; procedure, shortened: as §2
[34] = system: Mycobacterium tuberculosis; assay: Antimycobacterial activity against multidrug-resistant Mycobacterium tuberculosis 01-0930 harboring gyrA Ala90Val mutant gene by resazurin microtiter assay; format: functional; procedure, shortened: as §4
[35] = system: Mycobacterium tuberculosis; assay: Antimycobacterial activity against multidrug-resistant Mycobacterium tuberculosis 08-0779 assessed as microbial susceptibility by agar proportion method; format: functional, organism-based; procedure, shortened: as §3
[36] = system: Mycobacterium tuberculosis; assay: Antimycobacterial activity against Mycobacterium tuberculosis 08-0769 harboring gyrA putative promoter mutant gene assessed as microbial susceptibility by agar proportion method; format: functional, organism-based; procedure, shortened: as §2
[37] = system: Mycobacterium tuberculosis; assay: Antimycobacterial activity against multidrug-resistant Mycobacterium tuberculosis 08-0785 harboring gyrA Ala90Val mutant gene by resazurin microtiter assay; format: functional; procedure, shortened: as §1
[38] = system: Mycobacterium tuberculosis; assay: Antimycobacterial activity against Mycobacterium tuberculosis 08-0771 harboring gyrA putative promoter mutant gene assessed as microbial susceptibility by agar proportion method; format: functional, organism-based; procedure, shortened: as §2

Row | Structure (SMILES) | MIC [1] | Activity [2] | MIC [3] | Activity [4] | MIC [5] | Activity [6] | MIC [7] | Activity [8] | Activity [9] | MIC [10] | Activity [11] | Activity [12] | MIC [13] | MIC [14] | MIC [15] | Activity [16] | MIC [17] | Activity [18] | Activity [19] | MIC [20] | also measured
1 | CC1COc2c(N3CCN(C)CC3)c(F)cc3c(=O)c(C(=O)O)cn1c23 (centres undefined) [OFLOXACIN] | 8 µg/mL (≈ 22.1 µM) | inactive | 4 µg/mL (≈ 11.1 µM) | Active | 1 µg/mL (≈ 2.77 µM) | inactive | 4 µg/mL (≈ 11.1 µM) | inactive | Active | 8 µg/mL (≈ 22.1 µM) | Active | inactive | 0.5 µg/mL (≈ 1.38 µM) | 0.5 µg/mL (≈ 1.38 µM) | 4 µg/mL (≈ 11.1 µM) | inactive | 8 µg/mL (≈ 22.1 µM) | inactive | inactive | 0.5 µg/mL (≈ 1.38 µM) | Activity [21]: Active; Activity [22]: inactive; Activity [23]: inactive; MIC [24]: 4 µg/mL (≈ 11.1 µM); MIC [25]: 0.5 µg/mL (≈ 1.38 µM); Activity [26]: inactive; MIC [27]: 1 µg/mL (≈ 2.77 µM); MIC [28]: 8 µg/mL (≈ 22.1 µM); Activity [29]: Active; MIC [30]: 4 µg/mL (≈ 11.1 µM); Activity [31]: inactive; MIC [32]: 1 µg/mL (≈ 2.77 µM); Activity [33]: inactive; MIC [34]: 4 µg/mL (≈ 11.1 µM); Activity [35]: Active; Activity [36]: Active; MIC [37]: 8 µg/mL (≈ 22.1 µM); Activity [38]: Active
2 | COc1c(N2C[C@@H]3CCCN[C@@H]3C2)c(F)cc2c(=O)c(C(=O)O)cn(C3CC3)c12 [MOXIFLOXACIN] | 2 µg/mL (≈ 4.98 µM) | inactive | 0.5 µg/mL (≈ 1.25 µM) | Active | <=0.125 mg/L | inactive | 1 µg/mL (≈ 2.49 µM) | inactive | Active | 4 µg/mL (≈ 9.96 µM) | Active | inactive | <=0.125 mg/L | ≤ 0.125 µg/mL | 0.25 µg/mL (≈ 0.623 µM) | inactive | 2 µg/mL (≈ 4.98 µM) | inactive | inactive | ≤ 0.125 µg/mL | Activity [21]: Active; Activity [22]: inactive; Activity [23]: inactive; MIC [24]: 0.5 µg/mL (≈ 1.25 µM); MIC [25]: ≤ 0.125 µg/mL; Activity [26]: inactive; MIC [27]: <=0.125 mg/L; MIC [28]: 2 µg/mL (≈ 4.98 µM); Activity [29]: Active; MIC [30]: 2 µg/mL (≈ 4.98 µM); Activity [31]: inactive; MIC [32]: 0.5 µg/mL (≈ 1.25 µM); Activity [33]: inactive; MIC [34]: 0.5 µg/mL (≈ 1.25 µM); Activity [35]: Active; Activity [36]: Active; MIC [37]: 2 µg/mL (≈ 4.98 µM); Activity [38]: Active
3 | COc1c(N2CCNC(C)C2)c(F)cc2c(=O)c(C(=O)O)cn(C3CC3)c12 (centres undefined) [GATIFLOXACIN] | 1 µg/mL (≈ 2.66 µM) | inactive | 0.25 µg/mL (≈ 0.666 µM) | Active | 0.125 µg/mL (≈ 0.333 µM) | inactive | 0.5 µg/mL (≈ 1.33 µM) | inactive | Active | 1 µg/mL (≈ 2.66 µM) | Active | inactive | <=0.062 mg/L | ≤ 0.062 µg/mL | 0.25 µg/mL (≈ 0.666 µM) | inactive | 1 µg/mL (≈ 2.66 µM) | inactive | inactive | ≤ 0.062 µg/mL | Activity [21]: Active; Activity [22]: inactive; Activity [23]: inactive; MIC [24]: 0.25 µg/mL (≈ 0.666 µM); MIC [25]: ≤ 0.062 µg/mL; Activity [26]: inactive; MIC [27]: 0.125 µg/mL (≈ 0.333 µM); MIC [28]: 1 µg/mL (≈ 2.66 µM); Activity [29]: Active; MIC [30]: 1 µg/mL (≈ 2.66 µM); Activity [31]: inactive; MIC [32]: 0.5 µg/mL (≈ 1.33 µM); Activity [33]: inactive; MIC [34]: 0.5 µg/mL (≈ 1.33 µM); Activity [35]: Active; Activity [36]: Active; MIC [37]: 1 µg/mL (≈ 2.66 µM); Activity [38]: Active
